T cruzi inh: inhibitors of intracellular T. cruzi growth, primary screen, luminescence, NIH3T3 host cells | T. cruzi beta-gal in NIH3T3, 90 h | inhibition, % (concentration not given with the values) | hit rate 1.4% among 300,000 | AID 1885, 2009;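 active = mean inhibition across valid replicates above about 55%, limit read from the data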;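 note: signal also drops with host cell toxicity which is not excluded here; 0% = plate median of DMSO wells and 100% = zero luminescence signal; higher percent means less beta-gal luminescence so fewer parasites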
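Assay system: NIH/3T3 fibroblasts plus reporter T. cruzi. Amount: NIH/3T3 cells, 5,000 per well. Buffer or medium: DMEM, 2% fetal bovine serum. Doses: compound pinned at 50 nL/well, DMSO. Schedule: ≥90 h infection period, 3 h prior cell attachment. Signal: luminescent β-galactosidase signal after 60 min lysis. Read-out: parasite load inhibition, %.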
HSF1 inh: HSF1 inhibitors in luciferase reporter cells, primary screen, cell-based, NIH3T3, luminescence | NIH3T3-HGL HSE-luciferase, MG132-induced, luminescence 8 h; hits give low values | activity change, negative = inhibition, % at 7.5 µM (by protocol) | hit rate 0.77% among 300,000 | AID 2098, 2009;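 active = more than half of replicate wells show activity change below -50%, luminescence cut by over half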;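 note: luciferase reports HSF-1 transcriptional activity via heat shock element; 0% = median of DMSO wells and -100% = zero luminescence signal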
L major viab: Leishmania major promastigote growth inhibition, primary screen; Leishmania major promastigotes, resazurin fluorescence viability; inhibition, % at 10 µM; hit rate 9% among 200,000; AID 1063, 2008; in the data active = inhibition above about 50%;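 note: promastigotes grown with compound for 44 hours at 28 °C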
Hsp70 activator: Hsp70 transcriptional activators, primary screen, cell-based, HeLa, Hsp70 promoter luciferase, luminescence, 10 µM | HeLa Hsp70 promoter luciferase reporter; scaled: vehicle 0, proteasome-inhibitor control 100% | activation, % at 10 µM | hit rate 0.04% among 200,000 | AID 1203, 2008;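 active = activation above the mean across all tested compounds plus 3 SD, cutoff set per campaign, cut at about 5.5% in these data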;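 note: 100% = MG132 at 30 µM as the positive control and 0% = DMSO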
HSF-1 act: HSF-1 activators, primary screen, NIH3T3-HGL cells, MG132 stress, luminescence, single point; AID 504408, 2011; NIH3T3-HGL HSF-1 luciferase reporter, 8 h; 100% = twice DMSO control signal; hit rate 1.7% among 300,000; activation, % at 9 µM;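 active = mean replicate activation of at least 50% with a set share of replicates each reaching 50%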;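 note: 0% = median of the neutral control wells and 100% = twice that signal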
* hit, by the source's call; . = no result given. Many of the other results were omitted from the sample, so hits are more common in it than they were.

SMILES	T cruzi inh	HSF1 inh	L major viab	Hsp70 activator	HSF-1 act
COCc1ccc(CN2CCCC(CCC(=O)NCc3cccc(OC)c3)C2)o1 (stereo not given)	59.1*	.	28.2	-0.2	.
COc1ccc(NC(=O)c2sccc2C)cn1	-15.2	36.5	-4.4	0.5	69.9*
CN1CCN(C(CNS(=O)(=O)c2ccc(F)cc2)c2cccnc2)CC1 (stereo not given)	31.2	-1.9	-5.2	-0.3	-5.8
CCOC(=O)CSc1ccc(-c2nc3cc(C)c(C)cc3[nH]2)cn1	3.9	1.9	56.6*	0.3	-3.1
Cc1ccc(-n2cc(-c3ccccc3)c3c(NN4CCOCC4)ncnc32)cc1	5.4	-4.1	80.6*	-0.2	0.6
CCOc1cc(/C=C\[N+](=O)[O-])ccc1OCC(=O)Nc1ccccc1C	36.6	-62.4*	71.2*	-0.2	-63.2
COc1ccc(N/C=C2/Sc3ccccc3NC2=O)cc1	67.9*	5.2	-6.5	-0.2	24.2
CC(C)N1C(=O)CCC1C(=O)NCc1ccc(F)cc1Cl (stereo not given)	-8.9	-5.9	.	.	2.1
COCCn1c(=NC(=O)c2ccc(S(=O)(=O)N3CCc4ccccc4C3)cc2)sc2cc(S(N)(=O)=O)ccc21	19.4	3.9	99.0*	-0.1	7.5
CS(=O)(=O)N(CC(=O)NCCC1=CCCCC1)C1CCCCC1	7.9	-7.8	3.7	-0.3	-3.7
O=c1c(Cc2c(F)cccc2Cl)c(O)ccn1CCc1c[nH]c2ccccc12	-1.5	-4.2	10.4	-0.1	-2.9
CSc1ccccc1NC(=O)CN(C)CC(=O)Nc1ccccc1C(F)(F)F	-2.8	4.1	9.0	-0.3	8.9
Cc1cccc(N2CCN(Cc3cnc(Cl)s3)CC2C)c1 (stereo not given)	0.0	14.2	77.7*	-0.1	12.0
C/C(=N\Nc1cc(N2CCCCC2)nc(C)n1)c1ccc(Br)cc1	72.0*	3.2	.	.	42.1
O=C1CC(c2cccc([N+](=O)[O-])c2)c2c(ccc3ccccc23)N1 (stereo not given)	13.4	25.0	99.5*	-0.4	53.0*
CCN(CC(=O)Nc1cccc(OC)c1)CC(=O)Nc1ccccc1C	-0.8	12.9	.	.	22.9
O=C(NCCc1cccs1)C1CC(c2c(Cl)cccc2Cl)=NO1 (stereo not given)	12.1	9.1	2.1	0.0	5.6
CC(C)(C)c1ccc(S(=O)(=O)N(CCCN2CCOCC2)Cc2cccs2)cc1	31.1	4.7	94.8*	-0.5	18.0
CC1(C)Oc2ccc(C(=O)NN)cc2NC1=O	-16.1	-3.7	-4.4	-0.2	-3.2
O=C(COc1ccc2c(c1)CCC2)N1CCc2ccccc21	-5.4	38.2	51.7*	0.0	49.5
O=C1Nc2ccccc2C12OCC1(CO2)COC2(OC1)C(=O)Nc1ccccc12 (stereo not given)	39.0	2.2	91.0*	-0.3	2.7
CC(OC(=O)c1ccc(OCC2CCCO2)cc1)C(=O)N(C)Cc1ccccc1 (stereo not given)	-3.5	5.6	.	.	6.4
CCOc1ccccc1NC(=O)CCCc1ccc(OC)c(C)c1	0.6	2.3	.	.	23.7
COc1cccc(N2CCN(C3CCCC(C)C3)CC2)c1 (stereo not given)	-1.2	1.8	69.2*	-0.1	0.5
CCOC(=O)C1(Cc2cccc(OC)c2)CCN(CC2CC=CCC2)CC1 (stereo not given)	23.7	0.0	92.0*	-0.1	-9.2
COc1cc2c(cc1NC(=O)CSc1nnc(Cc3cccs3)n1C)oc1ccccc12	20.7	.	18.9	0.0	.
Cc1ccc2c(CN3CCN(Cc4ccccc4)CC3)cc(=O)oc2c1	58.5*	-1.0	.	.	8.2
Cc1noc(C)c1CSc1nc2sc(C)c(C)c2c(=O)n1-c1ccccc1	59.5*	4.5	3.1	-0.6	10.7
COc1ccc(-c2cc(=O)oc3cc(OCC(C)=O)ccc23)cc1	5.0	5.4	63.6*	-0.3	2.4
